XBP1 UPR activ: adaptive UPR (XBP1) activation; CHO-XBP1 luciferase reporter, IRE1-XBP1 UPR activation, luminescence; percent of tunicamycin response, DMSO as zero; AID 463104; 330,000 tested, 0.33% active; activation, % at 20 µM;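 active = versus positive control, 20 µM dose yields 30% or more activation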
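Material: IRE1-XBP1 luciferase reporter CHO line / Quantity: one thousand reporter cells per well / Buffer or medium: F12 with 10% serum / Compound: 20 µM single concentration, DMSO 1% / Times: 6 h treatment, 37 °C / Detection: Steady-Glo luciferase glow luminescence, 10 min after reagent addition / Benchmarks: tunicamycin high, DMSO low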
TbMetRS inhib: Trypanosoma brucei MetRS inhibition; AID 624268; inhibition, % at 11.9 µM; purified T. brucei MetRS, ATP depletion, Kinase-Glo luminescence; 360,000 tested, 0.4% active;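 active = inhibition above a per-plate cutoff of the control wells' mean inhibition plus 3 SD, cut at about 5.5% in these data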
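Material: T. brucei methionyl-tRNA synthetase, purified; reagent: substrates ATP, L-methionine and bulk Escherichia coli tRNA; dosing: 11.9 µM single point; timing: 15 min plus 2 h at 25 °C; detection: luminescence of leftover ATP; evaluation: % inhibition; control set: DMSO-only wells as low control; replicates: singlicate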
CHOP UPR activ: activators of apoptotic arm of unfolded protein response (CHOP); CHO-CHOP luciferase reporter, UPR activation, luminescence; percent of tunicamycin response over DMSO baseline; AID 449763; activation, % at 10 µM; 330,000 tested, 0.34% active;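 active = at 10 µM dose, activation of 40% or more, normalized to positive control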
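System: CHO-CHOP luciferase reporter cell line; amount: 500 cells/well; buffer or medium: F12 medium containing 10% fetal bovine serum; incubation: 6 h compound exposure at 37 °C after overnight seeding; measured by: luciferase luminescence after 10 min with Steady-Glo reagent; evaluation: % reporter activation, DMSO baseline versus tunicamycin full activation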
CHOP inhibitor: inhibitors of CHOP induction in ER stress response. CHO-K1 CHOP-promoter luciferase, tunicamycin-induced, 15-18 h. inhibition, % at 10 µM. 220,000 tested, 3.8% active. AID 2732;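 active = compounds that reduced the stress-induced luciferase reporter signal by more than about 70% of percent inhibition, limit read from the data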
V-ATPase pHluor: alters yeast V-ATPase proton transport | S. cerevisiae, pHLuorin cytosolic pH fluorescence | 350,000 tested, 0.37% active | AID 504577 | response, % at 10 µM; in the data active = response mostly above about 7.3%, no sharp cut-off; inactive = mostly below about 5.4%; note: actives read high
Hits are given with their value; i = inactive; nt = not tested or not shown. The sample as a whole holds a higher share of hits than the screen did.

SMILES | XBP1 UPR activ | TbMetRS inhib | CHOP UPR activ | CHOP inhibitor | V-ATPase pHluor
N=c1c2c(ncn1Cc1ccco1)Oc1c(ccc3ccccc13)C2c1ccccc1 (stereo not drawn) | i | i | i | 89 | i
O=C1CCCCC(=O)[C@H](O)C[C@H](COCc2ccccc2)O1 | nt | i | nt | nt | nt
CCSCC1COC(c2cccn2Cc2ccc(C)cc2)=N1 (stereo not drawn) | i | i | i | 76 | i
O=S(=O)(Nc1ccc(-n2cccc2)cc1)c1ccc(Cl)c(Cl)c1 | i | i | i | i | i
CCOC(=O)c1cc(CC)sc1NC(=O)Cc1ccccc1 | i | i | i | 85.3 | i
Cn1c(/C=N/Nc2nc3ccccc3[nH]2)nc2ccccc21 | i | i | i | i | i
CC12CCC(C/C1=N/O)C2(C)CBr (stereo not drawn) | i | i | i | i | i
O=c1c2cccnc2[nH]c(=S)n1CCCN1CCN(c2ccccc2F)CC1 | i | i | i | 89 | i
COc1ccc(CCNC(=O)CN2CCN(c3cccc(C(F)(F)F)c3)CC2)cc1 | i | i | i | 86 | i
CCOc1ccccc1OCCOc1ccccc1CC | i | i | i | 76 | i
O=C(/C=C/c1ccncc1)c1ccc2c(c1)OCCO2 | i | i | i | i | i
Cc1ccc(NC(=O)CSc2ccc(-c3ccccn3)nn2)c(C)c1 | i | i | i | nt | i
COC(=O)c1cc(NC(=O)Nc2cccc(Cl)c2)ccc1Cl | i | i | i | 95 | i
COc1cc(/C=C2\SC(=O)N(c3ccc(Cl)cc3)C2=O)cc([N+](=O)[O-])c1O | nt | i | nt | 105.2 | i
Cn1c(=O)n(Cc2ccccc2F)c2ccccc21 | i | i | i | i | i
Cc1cccc2sc(N(CCCN(C)C)C(=O)c3nc4ccccc4s3)nc12 | i | i | i | 75 | i
O=c1c2ccccc2nc(/C=C/c2ccc(O)cc2)n1CCc1ccccc1 | i | i | i | 74 | i
CN(C)c1ccc(NC(=O)CN2C(=O)CC(c3ccccc3)=Nc3ccccc32)cc1 | i | i | i | 91 | i
CC(=O)c1ccc(NC(=O)COC(=O)C2CC3C=CC2C3)cc1 (stereo not drawn) | i | i | i | nt | i
Cc1ccccc1N=Cc1cc2c(cc1O)OC(N)=C(C#N)C2c1ccccc1 (stereo not drawn) | i | i | i | 89 | i
CCCSc1nc2c(c(=O)[nH]c(=O)n2C)n1Cc1ccc(C)cc1 | i | i | i | 81 | i
CCS(=O)(=O)CCSc1nc2ccccc2s1 | i | i | i | i | i
CCCCNC(=S)NNc1c(Cl)cc(Cl)cc1Cl | i | i | i | 81.8 | i
O=C(Cn1c(=O)oc2cc(S(=O)(=O)N3CCCC3)ccc21)N1CCc2ccccc2C1 | i | i | i | 85 | i
Cc1ccc(S(=O)(=O)c2c(C)nn(C(C)(C)C)c2OC(=O)CC(C)C)cc1 | i | i | i | 80 | i
SMILES | XBP1 UPR activ | TbMetRS inhib | CHOP UPR activ | CHOP inhibitor | V-ATPase pHluor
O=C(OCN1C(=O)c2ccccc2C1=O)C1CCCCC1 | i | i | i | i | i
O=[N+]([O-])c1cccc2c(Br)[nH]nc12 | nt | nt | nt | i | nt
CCCCCCSc1ncc(C#N)c(N)n1 | i | i | i | 84 | i
Cc1ccc(-n2nc3c([n+]2[O-])CCc2c-3no[n+]2[O-])cc1 | i | i | i | 89.9 | i
COc1ccccc1NC(=O)Nc1nc(C(N)CC(C)C)cs1 (stereo not drawn) | nt | i | nt | nt | nt
C#CCn1c2ccccc2c2nc3ccccc3nc21 | i | i | i | nt | i
COCCNC(=O)NC1(C(F)(F)F)Oc2ccc(Cl)cc2O1 (stereo not drawn) | i | i | i | i | nt
COc1ccc(NC(=O)COC(=O)CN2C(=O)c3ccccc3C2=O)cc1 | i | i | i | nt | i
C=CCn1nc(C(=O)N2CCOCC2)cc1-c1sc(NC(=O)c2ccccc2)nc1C | nt | i | nt | nt | i
COc1cc(/C=N/NC(=O)c2ccccc2O)ccc1OCC(=O)Nc1ccccc1 | i | i | i | nt | i

High-throughput results from PubChem.
